Data taken from PubChem BioAssay.
Calls of active or inactive are those of the source.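 How the source made its calls, unless noted: active means GFP response above 150% of the DMSO level; inconclusive means fewer than 70 events counted for a yeast strain; inactive means the rest.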

What was measured:
[1] = hit retest on RPL19A-GFP reporter strain – cell-based, S. cerevisiae, flow cytometry, cherry picks, mother/daughter gates, confirmation (AID 2270;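 active means GFP response below 50% of the DMSO control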); conditions: 3 h, at 10 µM, stronger effect = lower value, 100 = same GFP as DMSO wells
[2] = yeast TOR pathway reporter LAP4-GFP change – cell-based, cherry picks, flow cytometry, mother/daughter gates, confirmation (AID 2271;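 active means GFP response above 150% of the DMSO control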;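 further: ratio of sample to DMSO plate mean so 100% equals DMSO level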); conditions: S. cerevisiae LAP4-GFP strain, 3 h, at 10 µM, stronger effect = higher value, 100 means same as DMSO control
Summary of the method: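 System: Alexa 633-stained baker's yeast GFP-fusion strain / Medium: synthetic complete (SC) yeast growth medium / Doses: compound at 10 µM, single point / Times: 3 h treatment at 30 °C with rotation / Detection: HT flow cytometry, GFP fluorescence channel / Benchmarks: DMSO-only negative wells, rapamycin 400 ng/mL positive wells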

[3] = TOR pathway reporter MEP2-GFP, retest of hits – S. cerevisiae, flow cytometry GFP, cherry picks, confirmation (AID 2272;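 active means GFP response above 150% of the DMSO control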;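 further: ratio of well signal to plate DMSO mean so 100% equals DMSO level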); conditions: S. cerevisiae MEP2-GFP strain, 3 h, at 10 µM, stronger effect = higher value
[4] = yeast AGP1-GFP fluorescence change, single-dose – cell-based, flow cytometry, S. cerevisiae, cherry picks, confirmation (AID 2273);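 further: median GFP channel fluorescence over the whole cell population gate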; conditions: S. cerevisiae AGP1-GFP strain, 3 h, at 10 µM
[5] = TOR pathway CIT2 reporter hit retest – S. cerevisiae, GFP fusion, cherry picks, mother/daughter gates, confirmation (AID 2274); conditions: S. cerevisiae CIT2-GFP strain, flow cytometry, 3 h, at 10 µM, stronger effect = higher value
[6] = measured here: daughter cell gate
[7] = measured here: mother cell gate
[8] = measured here: daughter cell gate response
[9] = measured here: mother cell gate response

Row | Structure (SMILES) | GFP response vs DMSO [1] | GFP response vs DMSO [1, 6] | GFP response vs DMSO [1, 7] | GFP response relative to DMSO [2] | GFP response relative to DMSO [2, 8] | GFP response relative to DMSO [2, 9] | GFP response vs DMSO [3] | GFP response, % of DMSO [4] | GFP response, % of DMSO [5] | GFP response, % of DMSO [5, 6] | GFP response, % of DMSO [5, 7]
1 | O=[N+]([O-])/C=C/c1c(OCc2ccccc2)ccc2ccccc12 | 102% (inactive) | 104% | 101% | 112% (inactive) | 106% | 118% | 98.8% (inactive) | 102% (inactive) | 99.7% (inactive) | 103% | 94.7%
2 | CCOc1ccc(C(=O)/C=C/c2ccc(SC)cc2)cc1 | 98% (inactive) | 100% | 96.8% | 102% (inactive) | 99.1% | 103% | 101% (inactive) | 102% (inactive) | 100% (inactive) | 99.2% | 80.9%
3 | Cc1cc(NCCCN2CCOCC2)n2ncc(-c3ccccc3)c2n1 | 99.3% (inactive) | 98.1% | 99.6% | 96.2% (inactive) | 95.6% | 98.3% | 102% (inactive) | 102% (inactive) | 95.2% (inactive) | 98.1% | 93.4%
4 | O=C(Nc1nc(-c2ccc(Cl)s2)cs1)c1cccs1 | 93.8% (inactive) | 91% | 93.7% | 113% (inactive) | 107% | 119% | 97.2% (inactive) | 98.8% (inactive) | 83.3% (inactive) | 85.2% | 82.6%
5 | CCN(CC)c1ccc(/C=C/c2cccc[n+]2C)c(OC)c1 | 103% (inactive) | 103% | 105% | 113% (inactive) | 113% | 116% | 137% (inactive) | 104% (inactive) | 112% (inactive) | 113% | 111%
6 | COc1ccc(OCC(O)CNC(=O)/C=C/c2cccc([N+](=O)[O-])c2)cc1 (centres undefined) | 100% (inactive) | 100% | 100% | 104% (inactive) | 102% | 104% | 101% (inactive) | 107% (inactive) | 103% (inactive) | 103% | 104%
7 | COc1ccccc1Oc1ccc(S(=O)(=O)N2CCCC2)cc1 | 102% (inactive) | 100% | 103% | 91.4% (inactive) | 91% | 95.2% | 95.7% (inactive) | 93.5% (inactive) | 93.9% (inactive) | 94.8% | 92.3%
8 | CCCCN(CCCC)S(=O)(=O)c1ccc(C(=O)Nc2nnc(COC)o2)cc1 | 106% (inactive) | 106% | 103% | 131% (inactive) | 140% | 126% | 149% (inactive) | 106% (inactive) | 100% (inactive) | 103% | 101%
9 | C=CCNC(=O)/C(C#N)=C/c1c(N(Cc2ccccc2)Cc2ccccc2)nc2ccccn2c1=O | 98.8% (inactive) | 98.6% | 98.8% | 99.8% (inactive) | 99.7% | 99.2% | 103% (inactive) | 101% (inactive) | 94.7% (inactive) | 96.8% | 94.7%
10 | O=S(=O)(c1ccc(Oc2ccc(Br)cc2)cc1)N1CCOCC1 | 103% (inactive) | 102% | 103% | 86% (inactive) | 86.4% | 83.7% | 97.5% (inactive) | 90.1% (inactive) | 95% (inactive) | 96.4% | 93.3%
11 | CCC(=O)c1ccc(N2CCN(C(=O)c3ccc(Br)cc3)CC2)c(F)c1 | 97.6% (inactive) | 97.6% | 94.4% | 115% (inactive) | 117% | 112% | 101% (inactive) | 96.1% (inactive) | 95.9% (inactive) | 97.4% | 93.2%
12 | CCCn1c(=O)c(C(=O)NCc2ccc(OC)c(OC)c2)c(O)c2ccccc21 | 98% (inactive) | 97.6% | 97.6% | 102% (inactive) | 102% | 103% | 107% (inactive) | 95% (inactive) | 101% (inactive) | 97.2% | 101%
13 | O=[N+]([O-])c1c(Nc2ccccn2)cc(Cl)c2nonc12 | 139% (inactive) | 86.3% | 129% | 478% (active) | 123% | 522% | 966% (active) | 143% (inactive) | 979% (active) | 103% | 906%
14 | Cc1ccc(C(=O)Nc2nnc(CC(=O)N/N=C/c3ccc(O)c(O)c3)s2)cc1 | 97.8% (inactive) | 99% | 95.9% | 94.1% (inactive) | 92.9% | 95.4% | 103% (inactive) | 104% (inactive) | 103% (inactive) | 103% | 104%
15 | CCOC(=O)c1sc(NC(=O)CN2C(=O)c3cccc4cccc(c34)C2=O)nc1C | 96.6% (inactive) | 98.1% | 96.9% | 87.6% (inactive) | 86.4% | 87.6% | 100% (inactive) | 98.3% (inactive) | 98.3% (inactive) | 101% | 97.3%
16 | CCCc1[nH]nc2c1C(c1ccc(Br)s1)C(C#N)=C(N)O2 (centres undefined) | 96.2% (inactive) | 96.7% | 95.4% | 137% (inactive) | 136% | 137% | 122% (inactive) | 105% (inactive) | 101% (inactive) | 101% | 102%
17 | COc1ccccc1C(=O)NNC(=O)C(=O)Nc1cccc(Cl)c1C | 106% (inactive) | 111% | 101% | 112% (inactive) | 118% | 109% | 116% (inactive) | 109% (inactive) | 119% (inactive) | 122% | 113%
18 | O=C(CN1CCN(Cc2ccccc2Cl)C1=O)NC1CCCCCCC1 | 98.2% (inactive) | 98.6% | 99.7% | 96.7% (inactive) | 97.6% | 95.1% | 100% (inactive) | 99.7% (inactive) | 107% (inactive) | 106% | 104%
19 | O=C(COC(=O)c1n[nH]c2ccccc12)c1cccc(Br)c1 | 96.5% (inactive) | 95.6% | 94.8% | 101% (inactive) | 101% | 99.5% | 101% (inactive) | 102% (inactive) | 100% (inactive) | 95.8% | 100%
20 | CCc1ccccc1OCc1nnc(N)s1 | 101% (inactive) | 98.8% | 102% | 98.2% (inactive) | 99.1% | 97.3% | 101% (inactive) | 102% (inactive) | 100% (inactive) | 101% | 99.3%
21 | COc1ccc(NC(=S)NCCCCCC(=O)C[N+](=O)[O-])cc1 | 96% (inactive) | 96.4% | 96.1% | 90.2% (inactive) | 91.2% | 89.7% | 98.3% (inactive) | 98.7% (inactive) | 99.7% (inactive) | 101% | 97.3%
22 | CCSc1nnc(NC(=O)c2ccccn2)s1 | 101% (inactive) | 100% | 99.8% | 257% (active) | 223% | 254% | 122% (inactive) | 93.8% (inactive) | 97.8% (inactive) | 104% | 91%
23 | Cc1cc(Br)c2c(c1)/C(=C/C(=O)c1cccs1)C(=O)N2 | 99.6% (inactive) | 99.1% | 99.2% | 115% (inactive) | 115% | 117% | 105% (inactive) | 107% (inactive) | 98.4% (inactive) | 93.7% | 95.7%
24 | Cc1ccc(/C=C/C(=O)c2ccccc2)cc1 | 97.4% (inactive) | 96.7% | 98.3% | 100% (inactive) | 102% | 99.5% | 99.5% (inactive) | 102% (inactive) | 102% (inactive) | 100% | 99.1%
